PDI turbidity = inhibitors of human PDI, primary screen, biochemical, turbidity, single point, plate reader; Protein disulfide-isomerase (Homo sapiens), P07237; PDI insulin aggregation turbidity, A650, 90 min; inhibition, % at 10 µM; 0.052% of 350,000 active; AID 588391, 2011;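 active = mean inhibition across replicates of 30% or more, whatever share of single replicates reach that level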
RAD54 branch = inhibitors of human RAD54 branch migration, primary screen, biochemical, fluorescence, single point | RAD54 Holliday junction branch migration, FAM/BHQ fluorescence | AID 602329, 2012 | 0.14% of 360,000 active | DNA repair and recombination protein RAD54-like (Homo sapiens), Q92698 | inhibition, % at 10.4 µM;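 active = mean normalized replicate activity at least 40 and at least half of replicates scoring 40 or more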;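 also: 0% = median of neutral control wells and 100% = median of positive control wells; inhibitors cause a drop in the FAM fluorescence signal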
CAL PDZ FP-1 = CAL PDZ peptide-binding inhibitors, primary screen, biochemical, fluorescence polarization, Cer-tagged CAL PDZ, HTS. purified CAL PDZ, TMR-peptide fluorescence polarization, 1 h. Golgi-associated PDZ and coiled-coil motif-containing protein (Homo sapiens), Q9HD26. AID 504414, 2011. inhibition, % at 20 µM. 0.02% of 330,000 active;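 active = highest replicate inhibition of at least 40%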;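 also: plate controls were DMSO neutral control wells for no effect and unlabeled competitor peptide control wells for full effect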
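Material: tagged CAL PDZ protein CerCALP, purified; buffer or medium: sodium phosphate/NaCl buffer pH 7.4 with TCEP, IgG, Thesit; also added: fluorescent TMR peptide probe; schedule: 1 h incubation at room temperature before polarization reading; technique: fluorescence polarization from S- and P-plane intensities, G-factor corrected; control set: unlabelled peptide and DMSO controls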
RAD52 anneal inh = RAD52 DNA annealing inhibitors, primary screen, biochemical, FRET, single point, set 2. DNA repair protein RAD52 homolog (Homo sapiens), P43351. recombinant RAD52 DNA annealing, FRET fluorescence. inhibition, % at 18.7 µM. 0.46% of 360,000 active;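 active = every replicate showing at least 50% inhibition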
Target sequence (P43351 whole entry, looked up): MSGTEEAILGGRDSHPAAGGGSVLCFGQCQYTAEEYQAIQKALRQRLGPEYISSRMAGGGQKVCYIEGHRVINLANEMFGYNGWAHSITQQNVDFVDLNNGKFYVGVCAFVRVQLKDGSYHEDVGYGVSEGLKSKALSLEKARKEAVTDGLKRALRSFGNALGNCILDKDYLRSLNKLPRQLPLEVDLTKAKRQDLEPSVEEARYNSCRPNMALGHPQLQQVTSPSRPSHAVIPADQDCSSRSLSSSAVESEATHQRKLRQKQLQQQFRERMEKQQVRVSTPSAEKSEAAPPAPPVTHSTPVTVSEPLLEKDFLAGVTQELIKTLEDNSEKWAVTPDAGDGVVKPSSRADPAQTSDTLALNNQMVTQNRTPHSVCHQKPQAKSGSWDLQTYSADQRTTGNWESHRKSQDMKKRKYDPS
CAL PDZ FP-2 = untagged CAL PDZ binding inhibitors, primary screen, biochemical, fluorescence polarization, HTS; Golgi-associated PDZ and coiled-coil motif-containing protein (Homo sapiens), Q9HD26; purified CAL PDZ, TMR-peptide fluorescence polarization, 1 h; inhibition, % at 24.9 µM; 0.92% of 300,000 active; AID 602252, 2012;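 active = mean inhibition of at least 30% with at least half of replicates also reaching 30%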;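 also: 0% = DMSO neutral control and 100% = excess unlabeled competitor peptide PRC23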
ERp5 inh = inhibitors of ERp5-driven insulin aggregation, primary screen, biochemical, turbidity, absorbance 650 nm, single point | inhibition, % at 9.99 µM | 90 min | Protein disulfide-isomerase A6 (Homo sapiens), Q15084 | 0.05% of 350,000 active | AID 651711, 2012;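 active = mean replicate inhibition above about 25%, with every replicate also reaching it, limit read from the data, passing the limit was not always enough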
The depositor's hits bear a star; nt = no result given; + = active, no number; ! = not confirmed by another sample. Shown are actives, neighbours in structure and some others; about 1% of the full set was active somewhere.

SMILES | PDI turbidity | RAD54 branch | CAL PDZ FP-1 | RAD52 anneal inh | CAL PDZ FP-2 | ERp5 inh
C[C@@H]1CCCCO[C@@H](CN(C)S(=O)(=O)c2cn(C)cn2)[C@H](C)CN([C@@H](C)CO)C(=O)c2cc(NS(C)(=O)=O)ccc2O1 | nt | 1.9 | nt | -3.3 | nt | 4.1
COc1cc2c(cc1OC)C(c1cc3ccc(C)cc3[nH]c1=O)N(C(=O)c1ccco1)CC2 (centres undefined) | -14.6 | 2.8 | -2.1 | 2.3 | 40.6* | 0.9
Cc1noc(C)c1NC(=O)N(C)C[C@@H]1OCCCC[C@H](C)Oc2ccc(NS(=O)(=O)c3c(C)noc3C)cc2C(=O)N([C@@H](C)CO)C[C@H]1C | nt | -2.8 | nt | -0.4 | nt | -4.0
Cc1ccc2c(c1)c(C1=NC(=S)NC1=O)c(O)n2C | -7.9 | nt | -0.9 | -4.2 | 30.3* | -6.1
O=C/C=C/c1ccc2c(c1)OCO2 | nt | nt | nt | 3.3 | nt | 2.3
COc1ccccc1OCCOc1ccc(/C=C2\C(=N)N3N=C(S(C)(=O)=O)SC3=NC2=O)cc1 | -6.2 | -12.9 | -5.1 | -28.4 | -12.2 | 5.5
C[C@@H]1CCCCO[C@H](CN(C)S(=O)(=O)c2ccc(F)cc2)[C@@H](C)CN([C@@H](C)CO)C(=O)c2cc(NC(=O)Nc3ccccc3)ccc2O1 | nt | -7.2 | nt | nt | nt | nt
COc1ccc(NC(=O)c2cc3ccccc3oc2=O)cc1 | 3.1 | 0.2 | nt | 2.6 | nt | 5.4
CC(=O)c1nccs1 | nt | -0.1 | 0.1 | nt | 32.5* | nt
C[C@H](CO)N1C[C@H](C)[C@@H](CN(C)S(=O)(=O)c2cccs2)OCCCC[C@H](C)Oc2ccc(NS(=O)(=O)c3ccc(F)cc3)cc2C1=O | nt | -2.8 | nt | -1.4 | nt | 0.0
CN(C)CCN(C(=O)c1ccc(Br)s1)c1nc2cc3c(cc2s1)OCCO3 | -1.7 | 26.9 | -1.3 | 10.5 | -3.1 | -2.3
Cc1onc(-c2c(Cl)cccc2Cl)c1C(O)c1ccc(F)cc1 (centres undefined) | -1.3 | -3.6 | nt | -10.5 | -4.0 | 0.7
O=C(O)c1ccccc1C(=O)Nc1ccccc1 | -3.8 | 0.0 | -0.7 | nt | 0.5 | nt
O=C(Nc1ccccc1)C1=C(c2ccccc2)S(=O)(=O)CCS1(=O)=O | -0.1 | nt | -1.0 | -4.1 | 34.4* | -10.6
CN(C)CCNc1cccc2sc3ccc(O)cc3c(=O)c12 | nt | nt | nt | -72.2 | nt | 6.6
O=C(C[C@@H]1C[C@H]2c3cc(NC(=O)CC4CC4)ccc3O[C@H]2[C@@H](CO)O1)NCc1ccc(-c2ccccc2)cc1 | nt | -4.9 | nt | 2.6 | nt | 59.4*
CNC[C@@H]1Oc2ncc(-c3ccc(C)cc3)cc2C(=O)N([C@@H](C)CO)C[C@@H]1C | nt | 3.3 | nt | 18.4 | nt | 3.6
CN(C)c1ccc(C=NNc2nc3c([nH]2)c(=O)n(C)c(=O)n3C)cc1 | 5.4 | 3.9 | 0.1 | -11.2 | -3.1 | -5.6
COc1cc2c(cc1OC)C(c1ccccc1)=NCC2 | -3.6 | -1.3 | -1.2 | -5.7 | 0.4 | -2.2
O=C(C[C@@H]1C[C@H]2c3cc(NS(=O)(=O)c4ccccc4)ccc3O[C@H]2[C@H](CO)O1)NC1CCCCC1 | nt | -13.7 | nt | -2.4 | nt | 35.0*
COc1ccccc1C(=O)Nc1cccc2nc(C)ccc12 | 3.4 | 8.1 | 8.1 | -9.7 | 82.0* | 0.0
O=C(CCCN1C(=O)c2ccccc2C1=O)NCCCn1ccnc1 | -1.4 | nt | 0.5 | -14.6 | 49.5* | -3.3
O=S(=O)(c1ccccc1)N1C[C@@H]2N[C@H](C1)C2c1ccc(/C=C/c2ccccc2)cc1 (some centres undefined) | nt | nt | nt | 87.1*! | nt | -3.3
O=C(c1ccc(F)cc1)N1C[C@@H]2N[C@H](C1)C2c1ccc(-c2cncnc2)cc1 (some centres undefined) | nt | nt | nt | 15.3 | nt | -3.7
C[C@@H]1CN([C@@H](C)CO)C(=O)c2cc(C#CC3CC3)cnc2O[C@H]1CN(C)S(=O)(=O)c1cccc(F)c1 | nt | 4.8 | nt | 14.4 | nt | -2.3
SMILES | PDI turbidity | RAD54 branch | CAL PDZ FP-1 | RAD52 anneal inh | CAL PDZ FP-2 | ERp5 inh
C[C@H]1CN([C@@H](C)CO)C(=O)c2cccc(NC(=O)Nc3cccc4ccccc34)c2O[C@@H]1CN(C)C(=O)Nc1ccc(C(F)(F)F)cc1 | nt | -4.6 | nt | -11.3 | nt | 79.4*
CCC1CCCCN1CCCNC(=O)c1c(O)nc2ccccn2c1=O (centres undefined) | -4.7 | 10.8 | -1.2 | -3.1 | 78.3* | -1.2
C[C@H](CO)N1C[C@H](C)[C@H](CN(C)S(=O)(=O)c2cn(C)cn2)Oc2ccc(NC(=O)CCCCCC(=O)Nc3ccccc3N)cc2CC1=O | nt | -2.2 | nt | -5.0 | nt | -4.6
O=C(NC1CCCCC1)[C@@H]1[C@@H](CO)[C@@H]2Cn3c(cccc3=O)[C@H]1N2CC1CCCCC1 | nt | nt | nt | -1.3 | nt | -2.6
COc1ccc(NC(=O)N2CCCCN3[C@H](CO)[C@H](c4ccc(C#Cc5ccccc5)cc4)[C@@H]3C2)cc1 | nt | 7.0 | nt | 31.3 | nt | 2.6
C[C@@H]1CCCCO[C@@H](CN(C)C(=O)c2ccccc2)[C@H](C)CN([C@@H](C)CO)C(=O)c2cc(NS(=O)(=O)c3ccccc3)ccc2O1 | nt | -3.0 | nt | 2.6 | nt | -1.9
O=C(C[C@H]1C[C@@H]2c3cc(NC(=O)CC4CC4)ccc3O[C@@H]2[C@@H](CO)O1)NCc1ccc(-c2ccccc2)cc1 | nt | 3.4 | nt | 19.2 | nt | 62.6*
CN(C)CC(=O)Nc1ccc2c(c1)[C@@H]1C[C@H](CC(=O)NCc3ccccc3F)O[C@H](CO)[C@@H]1O2 | nt | 4.7 | nt | nt | nt | nt
COc1ccccc1C1=NOC(Cn2c(NCC3CCCO3)nc3c2c(=O)n(C)c(=O)n3C)C1 (centres undefined) | 0.3 | -3.5 | -0.3 | -6.9 | -1.3 | 3.8
COc1cccc(-c2ccc(C3[C@@H]4CN(C(=O)c5cnccn5)C[C@H]3N4)cc2)c1 (some centres undefined) | nt | nt | nt | -8.0 | nt | -6.5
Cc1ccc(O)c(NC(=S)NC(=O)C(C)C)c1 | 12.4 | 9.0 | -1.1 | 5.0 | 33.8* | 0.0
CC(C)Cn1c(N)c(C(=O)COC(=O)c2ccc(O)cc2)c(=O)n(C)c1=O | 54.6* | nt | -0.3 | -41.2 | -8.5 | 0.2
C[N+](C)(CC#N)C/C=C\c1ccccc1 | -1.0 | nt | -0.4 | -3.9 | 76.0* | 0.1
CC(C(=O)N1CCN(Cc2ccccc2)CC1)c1ccc([N+](=O)[O-])cc1 (centres undefined) | -1.3 | nt | -0.8 | -5.9 | -3.8 | 3.3
CCN(CC)CCNc1cccc2sc3ccccc3c(=O)c12 | -12.8 | 89.8* | nt | 35.0 | nt | -16.2
CC(CCc1ccccn1)C(=O)C(C)CCc1ccccn1 (centres undefined) | 5.1 | -5.2 | -0.6 | -101.5 | 80.9* | 3.1
O=C(O)c1cccc(S(=O)(=O)NNc2ccccc2C(F)(F)F)c1 | 6.5 | 4.6 | 0.1 | -9.7 | + | 7.3
C[C@H](CO)N1C[C@H](C)[C@H](CN(C)C(=O)Nc2ccc(F)cc2)Oc2ncc(-c3ccc(C#N)cc3)cc2C1=O | nt | -2.6 | nt | 5.4 | nt | -3.2
COc1ccc(C(=O)NCC(=O)OCC(=O)c2ccc(Cl)cc2)cc1OC | 5.1 | -2.4 | 0.0 | -11.5 | 33.9* | 3.6

Bioassay records deposited in PubChem by Broad Institute.
